PfG6PD inh – PfG6PD enzyme inhibitors, primary screen, biochemical, fluorescence intensity, uHTS; PfGluPho enzyme, NADPH resazurin-diaphorase fluorescence; inhibition, % at 20 µM; 0.78% of 350,000 active; AID 504690, 2011;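 active means inhibition reaching at least a set limit at 20 µM in the primary screen, cut at about 59% in these data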
MC4R antag cAMP – MC4R antagonists of cAMP signaling, primary screen, cell-based, TR-FRET, antagonist arm of biased-ligand search | MC4R-expressing cells, MTII-stimulated cAMP, LANCE TR-FRET | inhibition, % at 6.5 µM | Melanocortin receptor 4 (Homo sapiens), P32245 | AID 540295, 2011 | 0.48% of 360,000 active;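 active means inhibition above its plate's cutoff, the mean of tested wells on that plate plus 3 SD, cut at about 29% in these data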
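Assay system: U2OS cells stably expressing human melanocortin 4 receptor (MC4R) / Dosing: 6.5 µM / Timing: compound 30 min, challenge 1 h, detection 1 h / Measured by: Eu-cAMP/anti-cAMP TR-FRET, emission 671 nm / Replicates: singlicate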
B2AR ag – beta2AR agonists driving receptor internalization, primary screen, cell-based, FAP fluorogen, flow cytometry | Beta-2 adrenergic receptor (Homo sapiens), P07550 | Am2.2-beta2AR cells | response, % (test concentration not listed) | 0.43% of 340,000 active;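 active means response above a set limit, near 3 SD of response in nonfluorescent compounds, cut at about 42% in these data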
MC4R ag barr – MC4R agonists recruiting beta-arrestin, primary screen, cell-based, luminescence, agonist arm of biased-ligand search | U2OS MC4R beta-arrestin complementation; percent of melanotan II response, DMSO zero | 0.98% of 360,000 active | activation, % at 8.9 µM | AID 540308, 2011;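 active means activation above a per-plate cutoff, the mean activation of sample wells on that plate plus 3 SD, cut at about 8% in these data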
ABHD5-PLIN5 inh – ABHD5-PLIN5 interaction inhibitors, primary screen, cell lysate, split luciferase complementation, luminescence; Perilipin-5 (Homo sapiens) + 1-acylglycerol-3-phosphate O-acyltransferase ABHD5 (Homo …; Split G. princeps luciferase complementation, 4 h; inhibition, % at 4 µM; 0.78% of 360,000 active; AID 602281, 2012;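 active means inhibition above the mean inhibition across every tested compound plus 3 SD, cut at about 22% in these data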
ABHD5 PLIN5 conf – ABHD5-PLIN5 interaction inhibitors, confirmation, biochemical, luminescence. 67% of 2,200 active. inhibition, % at 4 µM. shares compounds with ABHD5-PLIN5 inh; in the data active means inhibition above about 23%
HNF4 split-luc – HNF4 dimerization inhibitors, counter-screen for ABHD5-PLIN5 interaction inhibitor project, biochemical, split-luciferase complementation, luminescence; shares compounds with ABHD5-PLIN5 inh; inhibition, % at 4 µM; 77% of 2,200 active;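 active means mean inhibition across replicate wells exceeding the computed hit threshold, cut at about 13% in these data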;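 further: light from luciferase halves that rejoin when HNF4 fusion proteins dimerize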
Target sequence (P41235 whole entry, looked up, the tested form may be a part): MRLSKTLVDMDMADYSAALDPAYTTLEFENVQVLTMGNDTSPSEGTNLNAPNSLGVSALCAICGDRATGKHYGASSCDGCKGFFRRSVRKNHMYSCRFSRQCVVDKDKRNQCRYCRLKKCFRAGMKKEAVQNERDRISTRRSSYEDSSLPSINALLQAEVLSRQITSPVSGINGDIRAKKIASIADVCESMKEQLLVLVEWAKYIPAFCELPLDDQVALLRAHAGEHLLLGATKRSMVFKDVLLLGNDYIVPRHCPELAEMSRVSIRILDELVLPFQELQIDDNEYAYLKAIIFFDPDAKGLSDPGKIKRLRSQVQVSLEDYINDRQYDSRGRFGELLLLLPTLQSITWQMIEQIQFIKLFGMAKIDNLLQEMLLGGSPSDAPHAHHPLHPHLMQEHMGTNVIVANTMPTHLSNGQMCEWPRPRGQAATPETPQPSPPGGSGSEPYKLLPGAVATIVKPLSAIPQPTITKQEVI
Large screens that a line does not name were inactive (follow-up assays come after a bar, where shown). Hits are enriched below; roughly 3% of the tested compounds scored in any of these assays.

Cc1cccc(NC(=O)c2cc([N+](=O)[O-])ccc2Cl)c1O	none
CCOC(=O)CNC(=O)CCCCCC(=O)NCC(=O)OCC	none
Nc1nc(SCc2ccccc2)c2ncn(CCO)c2n1	none
CCN1CCN(S(=O)(=O)Cc2ccccc2Cl)CC1	none
CCN1/C(=C\C=C(C(C)=O)C(C)=O)Sc2ccccc21	none
CCc1nnc(NC(=O)CSc2nc3cc(OC)c(OC)cc3cc2C)s1	none
COc1ccc(/C=C/C(=O)CC(O)(c2ccccc2)C(F)(F)F)cc1 (configuration not stated)	ABHD5-PLIN5 inh 41.4 | ABHD5 PLIN5 conf 71.7 | HNF4 split-luc 53.5
COc1ccccc1Cc1c(-c2ccco2)nc2ccc(C)cn12	ABHD5-PLIN5 inh 55.7 (no result: PfG6PD inh, MC4R antag cAMP, B2AR ag, MC4R ag barr) | ABHD5 PLIN5 conf 27.1 | HNF4 split-luc 48.0
FC(F)(F)c1ccccc1Cc1c(-c2ccco2)nc2ccc(Cl)cn12	ABHD5-PLIN5 inh 34.1 (no result: PfG6PD inh, MC4R antag cAMP, B2AR ag, MC4R ag barr) | ABHD5 PLIN5 conf 45.9 | HNF4 split-luc 63.0
Cc1ccc(NC(=O)c2cc(-c3ccc(C)o3)nc3ccccc23)cc1	ABHD5-PLIN5 inh 35 | ABHD5 PLIN5 conf 38 | HNF4 split-luc 40
COc1ccc(N2C(=O)CC(Sc3nnc(-c4ccccc4)o3)C2=O)cc1 (configuration not stated)	ABHD5-PLIN5 inh 42.9 | ABHD5 PLIN5 conf 55.2 | HNF4 split-luc 82.9
O=S(=O)(c1ccccc1)N1CCNc2ccccc21	none
N#C/C(=C/c1ccc(N2CCCCCC2)o1)c1ccc(Cl)cc1	ABHD5-PLIN5 inh 77.5 | ABHD5 PLIN5 conf 81.9 | HNF4 split-luc 111.1
CC(=O)Nc1cc(-c2cccc(C(=O)NCCN(C)C)c2)cn2c(-c3ccc(F)c(Cl)c3)cnc12	none (no result: PfG6PD inh, B2AR ag)
O=C(C(=Cc1ccc(F)cc1)C(=O)c1ccccc1)c1ccccc1	ABHD5-PLIN5 inh 94 (no result: PfG6PD inh, MC4R antag cAMP, B2AR ag, MC4R ag barr) | ABHD5 PLIN5 conf 97 | HNF4 split-luc 87
NCCCCCc1cn(CC(=O)NCCCCCCCCCCC(=O)N2CCNCC2)nn1	ABHD5-PLIN5 inh 93 | ABHD5 PLIN5 conf inactive | HNF4 split-luc inactive
O=C(C=Cc1cccc(Cl)c1)c1ccccc1	ABHD5-PLIN5 inh 51 | ABHD5 PLIN5 conf 97 | HNF4 split-luc 94
C=C1C(=O)[C@@]23[C@H](O)C[C@@H]4C(C)(C)CC[C@H](O)[C@@]4(C)[C@@H]2CC[C@@H]1[C@H]3O	B2AR ag 46, ABHD5-PLIN5 inh 53 | ABHD5 PLIN5 conf 85 | HNF4 split-luc 78
Nc1c(C(=O)NCc2ccco2)c2nc3ccccc3nc2n1CCc1ccccc1	none
COc1cc(/C=C(\C#N)C(=O)NC2CCCCC2C)ccc1OS(=O)(=O)c1ccc(C)cc1 (configuration not stated)	ABHD5-PLIN5 inh 37.6 | ABHD5 PLIN5 conf 66.6 | HNF4 split-luc 48.8
CCc1ccc2[nH]c(=O)c(CN(Cc3ccccc3OC)Cc3nnnn3Cc3ccco3)cc2c1	ABHD5-PLIN5 inh 32.0 | ABHD5 PLIN5 conf inactive | HNF4 split-luc inactive
Cc1cc(C)c(C(=O)/C=C/C=C/c2ccccc2)c(=O)[nH]1	none
CC(C)(C)n1nnnc1CN(Cc1ccco1)Cc1cc2cc3c(cc2[nH]c1=O)OCO3	ABHD5-PLIN5 inh 42.4 | ABHD5 PLIN5 conf 23.9 | HNF4 split-luc 33.8
COc1cc(OC)c2c(c1)C(=O)OC2	none
O=C(Nc1cccc([N+](=O)[O-])c1)c1cccc(C(=O)Nc2cccc([N+](=O)[O-])c2)c1	none
S=C1NC[C@H](Cc2ccccc2)N1CCCCC1CCCCC1	none
Cc1ccc(-c2[nH]ncc2CN2CCN(C(=O)c3cccs3)CC2)cc1C	none
COC(=O)c1c(N2C(=O)[C@H]3[C@@H](C2=O)[C@]2(C(=O)Nc4c(C)cc(C)cc42)N2CCC[C@@H]32)sc(C)c1C	none
CCOc1ccc2[nH]c(=O)c(CN(Cc3ccco3)C(CC)c3nnnn3Cc3ccccc3)cc2c1 (configuration not stated)	ABHD5-PLIN5 inh 24.0 | ABHD5 PLIN5 conf inactive | HNF4 split-luc 21.3
O=S(=O)(c1c(F)cccc1F)N1CCN(Cc2c(O)ccc3ccccc23)CC1	ABHD5-PLIN5 inh 27 | ABHD5 PLIN5 conf 43 | HNF4 split-luc 77
COc1cccc(/C=C/C(=O)OCC(=O)c2ccc(Br)cc2)c1	none (no result: B2AR ag)
Cc1ccc(S(=O)(=O)NCCC(=O)OCC(=O)N2CCCC2=O)cc1C	none
CC1CC(C)(C)CC2(C1)NC(=O)N(CC(=O)Nc1cc(C(F)(F)F)ccc1N1CCCCC1)C2=O (configuration not stated)	none
Cc1noc(C)c1S(=O)(=O)NCc1cccc(Cl)c1	none
O/N=C/c1ccn(-c2ccc(Br)cc2)c1	none
Cc1ccc(NC2C(=O)NC(=O)NC2=O)cc1	ABHD5-PLIN5 inh 44.0 | ABHD5 PLIN5 conf inactive | HNF4 split-luc 14.7
CCCCN1CCc2[nH]c(=S)[nH]c(=O)c2C1	none
CCOC(=O)c1c(NC(C)=O)sc2c1CCC(C=O)=C2Sc1ccccc1	ABHD5-PLIN5 inh 65.0 | ABHD5 PLIN5 conf 76.1 | HNF4 split-luc 17.0
CCOC(=O)/C(=C\c1ccc(Cl)cc1)c1nc2sc(C)c(C)c2c(=O)[nH]1	B2AR ag 51, ABHD5-PLIN5 inh 46 | ABHD5 PLIN5 conf 99 | HNF4 split-luc 77
O=C(Nc1ccccc1)C1CCOC1=O (configuration not stated)	none
CCOC(=O)COc1ccc(Br)cc1/C=C\c1[nH]c(=O)[nH]c(=O)c1[N+](=O)[O-]	ABHD5-PLIN5 inh 64 | ABHD5 PLIN5 conf 85 | HNF4 split-luc 94
O=C(Nc1ccc(N2CCN(C(=O)c3ccco3)CC2)cc1)c1cccnc1Cl	none
O=C(COc1cccc(F)c1)N[C@@H](Cc1ccccc1)c1nc2ccccc2[nH]1	none
O=C(/C=C/c1ccccc1)CC(O)(c1ccccc1)C(F)(F)C(F)F (configuration not stated)	ABHD5-PLIN5 inh 82.2 | ABHD5 PLIN5 conf 98.3 | HNF4 split-luc 77.0
COc1ccccc1Cc1c(-c2ccco2)nc2c(C)cc(Br)cn12	ABHD5-PLIN5 inh 57.9 (no result: PfG6PD inh, MC4R antag cAMP, B2AR ag, MC4R ag barr) | ABHD5 PLIN5 conf 35.8 | HNF4 split-luc 40.4
C=C1C(=O)[C@@]23[C@H](O)C[C@@H]4C(C)(C)CC[C@H](O)[C@]4(C)[C@@H]2C[C@H](O)[C@@H]1[C@H]3O	ABHD5-PLIN5 inh 80 | ABHD5 PLIN5 conf 89 | HNF4 split-luc 99

Compound activity from PubChem.
